Experimental data taken from ChEMBL document CHEMBL1126948, “Exploration of neutral endopeptidase active site by a series of new thiol-containing inhibitors” (J Med Chem, 1993).

Experiments:
Neprilysin = biological target: T1, Neprilysin (Oryctolagus cuniculus, UniProt P08049); experiment: Inhibitory concentration was evaluated by Inhibiting 50% of Neutral endopeptidase enzyme (NEP) activity using 20 nM [3H]D-Ala2-Leu-enkephalin as substrate
T1 sequence (P08049 whole entry): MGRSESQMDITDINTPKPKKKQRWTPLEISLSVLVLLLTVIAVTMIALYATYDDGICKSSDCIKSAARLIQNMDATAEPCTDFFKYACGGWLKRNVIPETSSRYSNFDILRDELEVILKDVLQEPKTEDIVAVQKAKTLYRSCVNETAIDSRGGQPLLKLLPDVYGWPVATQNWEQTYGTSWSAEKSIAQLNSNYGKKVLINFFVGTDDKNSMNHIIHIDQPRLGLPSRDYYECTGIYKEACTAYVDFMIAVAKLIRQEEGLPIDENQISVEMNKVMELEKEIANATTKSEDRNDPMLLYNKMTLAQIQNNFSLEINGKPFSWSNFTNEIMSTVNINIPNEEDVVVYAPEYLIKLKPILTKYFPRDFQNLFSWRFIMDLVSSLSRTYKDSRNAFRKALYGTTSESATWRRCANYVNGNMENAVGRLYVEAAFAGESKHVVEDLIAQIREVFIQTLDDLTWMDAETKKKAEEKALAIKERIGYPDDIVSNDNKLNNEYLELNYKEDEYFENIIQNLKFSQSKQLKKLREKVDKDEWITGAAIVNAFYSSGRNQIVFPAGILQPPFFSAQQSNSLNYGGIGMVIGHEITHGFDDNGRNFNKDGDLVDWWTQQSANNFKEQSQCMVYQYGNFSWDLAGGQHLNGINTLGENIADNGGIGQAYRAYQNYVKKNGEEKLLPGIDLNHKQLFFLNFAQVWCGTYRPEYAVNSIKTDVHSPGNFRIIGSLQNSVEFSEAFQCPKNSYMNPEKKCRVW
Outline: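 NEP purified to homogeneity from rabbit kidney, final 1 pmol/100 μL. Preincubated 15 min at 25 °C with or without increasing inhibitor concentrations in 50 mM Tris-HCl pH 7.4. [3H]-D-Ala2-Leu-enkephalin added to a final 20 nM. Stopped after 30 min with 0.5 M HCl. Tritiated metabolites separated on polystyrene beads. IC50 by log probit of five concentrations, mean ± SEM of three independent experiments.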

[1] = biological target: T2, Angiotensin-converting enzyme (Homo sapiens, UniProt P12821); experiment: Inhibitory concentration was evaluated by inhibiting 50% of Angiotensin I Converting Enzyme activity using 50 uM N-Cbz-Phe-His-Leu as substrate
Outline: (§1)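 Recombinant human ACE preincubated 15 min at 37 °C with various inhibitor concentrations in 50 mM Tris-HCl pH 7.4. N-Cbz-Phe-His-Leu then added to a final 0.05 mM. Reaction ran 15 min and was stopped with 2 M NaOH. His-Leu measured fluorimetrically (ex 365, em 495 nm) against a His-Leu calibration curve. IC50 by log probit of five concentrations, mean ± SEM of three independent experiments.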

[2] = biological target: T2, Angiotensin-converting enzyme; experiment: Inhibitory concentration was evaluated by Inhibiting 50% of Angiotensin I converting enzyme activity using 50 uM N-Cbz-Phe-His-Leu as substrate
[3] = biological target: T2, Angiotensin-converting enzyme; experiment: Inhibitory concentration was evaluated by inhibiting 50% of Angiotensin I Converting Enzyme activity using 50 micro M N-Cbz-Phe-His-Leu as substrate; outline: as §1

T2 sequence (P12821 whole entry): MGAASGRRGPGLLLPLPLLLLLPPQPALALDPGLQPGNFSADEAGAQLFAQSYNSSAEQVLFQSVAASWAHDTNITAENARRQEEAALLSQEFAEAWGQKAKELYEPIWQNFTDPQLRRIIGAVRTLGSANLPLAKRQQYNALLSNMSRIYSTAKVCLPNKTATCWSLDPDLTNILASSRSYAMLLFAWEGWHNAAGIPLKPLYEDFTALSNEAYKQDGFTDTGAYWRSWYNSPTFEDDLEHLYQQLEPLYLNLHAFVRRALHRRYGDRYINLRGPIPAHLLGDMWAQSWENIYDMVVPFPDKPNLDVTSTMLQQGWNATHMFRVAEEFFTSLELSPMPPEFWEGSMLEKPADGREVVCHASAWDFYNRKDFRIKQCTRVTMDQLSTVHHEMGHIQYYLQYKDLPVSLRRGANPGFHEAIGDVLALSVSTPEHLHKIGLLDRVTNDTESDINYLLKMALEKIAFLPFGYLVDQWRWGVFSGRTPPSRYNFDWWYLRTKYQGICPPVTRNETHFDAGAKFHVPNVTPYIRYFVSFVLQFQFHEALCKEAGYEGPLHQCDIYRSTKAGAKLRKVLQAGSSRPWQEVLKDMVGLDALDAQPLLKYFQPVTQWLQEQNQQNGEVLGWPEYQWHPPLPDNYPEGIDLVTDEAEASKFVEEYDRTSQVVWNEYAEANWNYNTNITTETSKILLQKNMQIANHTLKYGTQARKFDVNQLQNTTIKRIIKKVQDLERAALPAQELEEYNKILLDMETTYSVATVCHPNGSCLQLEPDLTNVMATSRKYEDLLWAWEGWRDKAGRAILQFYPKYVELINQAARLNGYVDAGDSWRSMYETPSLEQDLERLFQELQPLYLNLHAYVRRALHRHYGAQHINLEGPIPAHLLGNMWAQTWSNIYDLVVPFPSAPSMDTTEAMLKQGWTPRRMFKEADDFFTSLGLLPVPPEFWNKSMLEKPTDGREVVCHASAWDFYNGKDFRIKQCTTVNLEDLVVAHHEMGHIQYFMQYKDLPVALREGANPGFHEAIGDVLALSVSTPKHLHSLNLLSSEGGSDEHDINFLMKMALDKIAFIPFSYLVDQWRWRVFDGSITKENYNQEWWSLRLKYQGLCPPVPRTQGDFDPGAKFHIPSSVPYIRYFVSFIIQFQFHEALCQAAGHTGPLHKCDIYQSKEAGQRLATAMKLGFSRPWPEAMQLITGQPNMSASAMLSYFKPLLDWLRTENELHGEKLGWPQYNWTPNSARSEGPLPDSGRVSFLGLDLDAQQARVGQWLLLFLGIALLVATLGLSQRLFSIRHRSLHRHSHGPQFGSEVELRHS

Row | Structure (SMILES) | IC50 (Neprilysin) [nM] | IC50 [1] [nM] | IC50 [2] [nM] | IC50 [3] [nM]
1 | CC(C)C[C@H](S)[C@H](Cc1ccccc1)C(=O)N[C@@H](C)C(=O)O | 35 | 10000 | – | –
2 | CC(C)C(NC(=O)C(Cc1ccccc1)C(C)S)C(=O)NC(Cc1ccc(O)cc1)C(=O)O (stereo not given) | 320 | – | 1300 | –
3 | CCC(C)C(NC(=O)C(Cc1ccccc1)C(C)S)C(=O)NC(Cc1ccc(O)cc1)C(=O)O (stereo not given) | 380 | – | 300 | –
4 | CC(NC(=O)C(Cc1ccccc1)C(S)CCc1ccccc1)C(=O)O (stereo not given) | 44 | 4000 | – | –
5 | CC(C)C[C@H](S)[C@@H](Cc1ccccc1)C(=O)N[C@@H](C)C(=O)O | 3.6 | – | – | 16100
6 | CC(C)CC(S)C(Cc1ccccc1)C(=O)NC(Cc1ccc(O)cc1)C(=O)O (stereo not given) | 26 | 710 | – | –
7 | CC(C)CC(S)CC(=O)NC(Cc1ccccc1)C(=O)O (stereo not given) | 37 | 10000 | – | –
8 | CCCCC(NC(=O)C(Cc1ccccc1)C(C)S)C(=O)NC(Cc1ccc(O)cc1)C(=O)O (stereo not given) | 50 | – | 6100 | –
9 | CC(C)C(C(=O)NC(Cc1ccc(O)cc1)C(=O)O)C(S)CCc1ccccc1 (stereo not given) | 53 | 4500 | – | –
10 | CC(C)CC(S)[C@H](Cc1ccccc1)C(=O)N[C@@H](C)C(=O)O (stereo not given in full) | 40 | 4000 | – | –
11 | CC(C)CC(S)CC(=O)NC(Cc1ccccc1)C(=O)NC(Cc1ccc(O)cc1)C(=O)O (stereo not given) | 50 | – | 2800 | –
12 | CC(C)CC(S)C(Cc1ccccc1)C(=O)NC(C)C(=O)O (stereo not given) | 14 | 12000 | – | –
13 | CC(S)C(Cc1ccccc1)C(=O)NCC(=O)O (stereo not given) | 50 | – | 11000 | –
14 | O=C(O)C(Cc1ccc(O)cc1)NC(=O)C(Cc1ccccc1)C(S)CCc1ccccc1 (stereo not given) | 180 | 1600 | – | –
15 | CC(C)C[C@@H](S)[C@H](Cc1ccccc1)C(=O)N[C@@H](C)C(=O)O | 20 | 5000 | – | –
